Experimental data taken from ChEMBL document CHEMBL1143810, “Synthesis and antimalarial evaluation of a series of piperazinyl flavones” (Bioorg Med Chem Lett, 2007).
pIC50: −log10 of the molar value.

Legend:
[1] = test system: Plasmodium falciparum; experiment: Antiplasmodial activity against Plasmodium falciparum D6; format: functional, organism-based
[2] = test system: Plasmodium falciparum; experiment: Antiplasmodial activity against Plasmodium falciparum FcB1; format: functional, organism-based
Summary of the method: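 P. falciparum FcB1 (chloroquine-resistant) was kept in continuous culture in human erythrocytes. Growth inhibition was read by [³H]hypoxanthine incorporation. IC50 was taken from the drug concentration–response curve and is the mean of three independent experiments.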

[3] = test system: MRC5; experiment: Cytotoxicity against MRC5 cells; format: cell-based, Homo sapiens; conditions: for pIC50: Homo sapiens, MRC5
Summary of the method: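 MRC5 cells were cultured for 5 days in the presence of drug, with viability read by colorimetric MTT. IC50 was taken from the concentration–response curve and is the mean of three independent experiments.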

[4] = test system: Plasmodium falciparum; experiment: Antiplasmodial activity against chloroquine-resistant Plasmodium falciparum K1; format: functional, organism-based
Summary of the method: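 Parasites kept in continuous culture on human erythrocytes; growth measured by [3H]hypoxanthine incorporation. IC50 taken from the drug concentration–response curve, mean of three independent experiments.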

[5] = test system: Plasmodium yoelii; experiment: Antiplasmodial activity as reduced parasitaemia against Plasmodium yoelii N67 infected Swiss mice (Mus musculus) at 50 mg/kg peroral dose; format: functional; conditions: route oral
Summary of the method: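 Peters 4-day suppressive test in mice infected with P. yoelii nigeriensis N67. Compound was given orally (0.5 ml) daily from day 0, at 10 or 50 mg/kg as per line. Groups had five mice, with a vehicle-only untreated group. Day-4 parasitemia was counted on Diff Quick-stained blood smears. % inhibition was calculated against untreated mice.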

[6] = test system: Plasmodium yoelii; experiment: Antiplasmodial activity as reduced parasitaemia against Plasmodium yoelii N67 infected Swiss mice (Mus musculus) at 10 mg/kg peroral dose; format: functional; conditions: route oral
Summary of the method: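 4-day suppressive test in P. yoelii nigeriensis N67-infected mice, five per group. Dosing oral, once daily from day 0, 0.5 ml/mouse. Untreated group received vehicle only. Parasitemia read on day 4 from Diff Quick-stained blood smears. Percent inhibition calculated against untreated mice. Deaths counted at day 14.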

[7] = Selectivity index, ratio of IC50 for MRC5 cells to IC50 for Plasmodium falciparum FcB1; format: functional
Summary of the method: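 Ratio of MRC5 IC50 to P. falciparum FcB1 IC50. MRC5 IC50 came from a 5-day drug exposure read by MTT. Parasite IC50 came from [³H]hypoxanthine incorporation in erythrocyte cultures. Both were taken from concentration–response curves as means of three independent experiments.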

[8] = test system: Plasmodium falciparum; experiment: In vitro antiplasmodial activity against Plasmodium falciparum Thai

SMILES: CCOC(=O)COc1cc(-c2cc(=O)c3c(O)cc(OCC(=O)N4CCN(Cc5cccc(OC)c5OC)CC4)cc3o2)ccc1OC
- pIC50 [1]: 5.62

SMILES: CCOC(=O)COc1cc(O)c2c(=O)cc(-c3ccc(OC)c(OCC(=O)N4CCN(Cc5ccc(OC)c(OC)c5OC)CC4)c3)oc2c1
- pIC50 [1]: 5.21

SMILES: CCOC(=O)COc1cc(-c2cc(=O)c3c(O)cc(OCC(=O)N4CC[N+](C)(Cc5ccc(OC)c(OC)c5OC)CC4)cc3o2)ccc1OC
- pIC50 [2]: 4.39

SMILES: COc1ccc(CN2CCN(C(=O)COc3ccc4c(=O)cc(-c5ccccc5)oc4c3)CC2)c(OC)c1OC
- pIC50 [2]: 4.89

SMILES: COc1ccc(CN2CCN(C(=O)COc3ccc4c(=O)cc(-c5cc(C(C)(C)C)c(O)c(C(C)(C)C)c5)oc4c3)CC2)c(OC)c1OC
- pIC50 [3]: < 3.82
- pIC50 [4]: 6.40
- inhibition in vivo at 50 mg/kg [5]: 38.5%
- inhibition in vivo at 10 mg/kg [6]: 24.1%
- pIC50 [2]: 5.92
- Ratio IC50 [7]: >125
- pIC50 [8]: 6.05

SMILES: CCOC(=O)COc1cc(-c2cc(=O)c3c(O)cc(OCCN4CCN(Cc5ccc(OC)c(OC)c5OC)CC4)cc3o2)ccc1OC
- pIC50 [3]: 4.74
- pIC50 [2]: 5.37
- Ratio IC50 [7]: 4.2

SMILES: CCOC(=O)COc1cc(-c2cc(=O)c3c(O)cc(OCC(=O)N4CCN(Cc5ccc(Cl)cc5)CC4)cc3o2)ccc1OC
- pIC50 [1]: 5.22

SMILES: COc1ccc(-c2cc(=O)c3c(O)cc(OCC(=O)N4CCN(Cc5ccc(OC)c(OC)c5OC)CC4)cc3o2)cc1OCC(=O)OC(C)(C)C
- pIC50 [3]: < 3.85
- pIC50 [4]: 5.85
- pIC50 [2]: 5.77
- Ratio IC50 [7]: >82
- pIC50 [8]: 5.82

SMILES: CCOC(=O)COc1cc(-c2cc(=O)c3c(O)cc(OCC(=O)N4CCN(Cc5ccc(OC)c(OC)c5OC)CC4)cc3o2)ccc1OC
- pIC50 [3]: < 4.15
- pIC50 [4]: 4.89
- inhibition in vivo at 50 mg/kg [5]: 43.1%
- pIC50 [1]: 6.30
- inhibition in vivo at 10 mg/kg [6]: 27.1%
- pIC50 [2]: 6.00
- Ratio IC50 [7]: >140
- pIC50 [8]: 4.89

SMILES: COc1ccc(-c2cc(=O)c3c(O)cc(OCC(=O)N4CCN(Cc5ccc(OC)c(OC)c5OC)CC4)cc3o2)cc1O
- pIC50 [1]: 5.28

SMILES: CCOC(=O)COc1cc(OCC(=O)N2CCN(Cc3ccc(OC)c(OC)c3OC)CC2)c2c(=O)cc(-c3ccc(OC)c(OCC(=O)OCC)c3)oc2c1
- pIC50 [1]: 5.27

SMILES: CCOC(=O)COc1cc(-c2cc(=O)c3c(O)cc(OCC(=O)N4CCN(Cc5c(OC)cc(OC)cc5OC)CC4)cc3o2)ccc1OC
- pIC50 [3]: 5.02
- pIC50 [2]: 5.72
- Ratio IC50 [7]: 5

SMILES: CCN(CC)CCCC(C)Nc1ccnc2cc(Cl)ccc12 (stereo unspecified) [CHLOROQUINE]
- Activity ([3]; human, mrc5): Active

SMILES: CCOC(=O)COc1cc(-c2cc(=O)c3c(O)cc(OCC(=O)N4CCN(C)CC4)cc3o2)ccc1OC
- pIC50 [2]: 4.59

SMILES: CCOC(=O)COc1cc(-c2cc(=O)c3c(O)cc(OCC(=O)N4CCN(Cc5ccc(O)c(OC)c5OC)CC4)cc3o2)ccc1OC
- pIC50 [3]: 5.00
- pIC50 [4]: 6.40
- pIC50 [2]: 6.22
- Ratio IC50 [7]: 16.7
- pIC50 [8]: 5.92

SMILES: COc1ccc(-c2cc(=O)c3c(O)cc(OCC(=O)N4CCN(Cc5ccc(OC)c(OC)c5OC)CC4)cc3o2)cc1OCC(=O)N1CCN(Cc2ccc(OC)c(OC)c2OC)CC1
- pIC50 [3]: 6.00
- pIC50 [1]: 6.74

SMILES: CCOC(=O)COc1cc(-c2cc(=O)c3c(O)cc(OCC(=O)N4CCN(C(=O)OC(C)(C)C)CC4)cc3o2)ccc1OC
- pIC50 [3]: 5.42
- pIC50 [2]: 5.74
- Ratio IC50 [7]: 2.1

SMILES: CCOC(=O)COc1cc(-c2cc(=O)c3c(O)cc(OCC(=O)N4CCN(Cc5ccccc5)CC4)cc3o2)ccc1OC
- pIC50 [1]: 5.02

SMILES: CCOC(=O)COc1cc(-c2cc(=O)c3c(O)cc(OCC(=O)N4CCN(Cc5ccc(OCc6ccccc6)c(OC)c5OC)CC4)cc3o2)ccc1OC
- pIC50 [3]: 5.00
- pIC50 [2]: 5.55
- Ratio IC50 [7]: 3.6

SMILES: CCOC(=O)COc1cc(-c2cc(=O)c3c(O)cc(OCC(=O)N4CCN(Cc5ccc(OC)c(OC)c5)CC4)cc3o2)ccc1OC
- pIC50 [1]: 5.33

SMILES: CCOC(=O)COc1cc(-c2cc(=O)c3c(O)cc(OCC(=O)N4CCN(Cc5ccc(OC)cc5OC)CC4)cc3o2)ccc1OC
- pIC50 [3]: 5.25
- pIC50 [2]: 5.77
- Ratio IC50 [7]: 3.3

SMILES: CCCCCCOc1cc(-c2cc(=O)c3c(O)cc(OCC(=O)N4CCN(Cc5ccc(OC)c(OC)c5OC)CC4)cc3o2)ccc1OC
- pIC50 [2]: 5.41

SMILES: COc1ccc(CN2CCN(C(=O)COc3cc(O)c4c(=O)cc(-c5ccccc5)oc4c3)CC2)c(OC)c1OC
- pIC50 [2]: 4.85

SMILES: CCOC(=O)COc1cc(-c2cc(=O)c3c(O)cc(OCC(=O)N4CCN(Cc5ccc(OC)cc5)CC4)cc3o2)ccc1OC
- pIC50 [2]: 5.05

SMILES: COc1ccc(-c2cc(=O)c3c(O)cc(OCC(=O)N4CCN(Cc5ccc(OC)c(OC)c5OC)CC4)cc3o2)cc1OC1CCCC1
- pIC50 [3]: < 3.82
- pIC50 [2]: 5.55
- Ratio IC50 [7]: >53

SMILES: CCOC(=O)COc1cc(-c2cc(=O)c3c(O)cc(OCC(=O)N4CCN(Cc5cc(OC)c(OC)c(OC)c5)CC4)cc3o2)ccc1OC
- pIC50 [1]: 5.40

SMILES: CCOC(=O)COc1cc(-c2cc(=O)c3c(O)cc(OCC(=O)N4CC[N+]([O-])(Cc5ccc(OC)c(OC)c5OC)CC4)cc3o2)ccc1OC
- pIC50 [2]: 4.72
